High-throughput results (PubChem)
HUVEC inhibit: inhibitors of HUVEC proliferation, primary screen, cell-based, 384-well; CellTiter-Glo luminescence, 72 h; stronger effect = lower value; viability, % at 10 µM (by protocol); hit rate 1.1% among 86,000;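 active means viability at or below 30%; inactive means viability above 30%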;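 further: 100% = median luminescence of DMSO-only cell control wells on each plate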
Jurkat viability: cytotoxicity toward Jurkat T cells, primary screen, cytotoxicity control, cell-based, Jurkat E6.1, 60K MLSMR library. Jurkat E6.1 viability, ATP luminescence, 48 h. AID 463, 2006. hit rate 1.2% among 56,000. inhibition, % at 4 µM;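 active means inhibition above the mean inhibition of all tested compounds plus 3 SD, cut at about 28% in these data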
Ecoli WT expand: growth inhibitors of wild-type E. coli, primary screen, strain BW25113, expanded library, OD600; OD600 absorbance; hit rate 0.15% among 98,000; growth inhibition, % at 100 µM;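 active means growth inhibition above about 50% at one test dose, limit read from the data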;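 further: growth measured after 20 h incubation at 37 °C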
Lung fibro prol: antiproliferative effect on LL 47 fibroblasts – human, LL 47 cells, CellTiter-Glo luminescence, primary screen | LL 47 human lung fibroblast viability, ATP luminescence; stronger effect = lower value | viability, % at 10 µM | hit rate 1.1% among 85,000 | AID 719, 2007;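 active means viability at or below 50% in the single dose screen; inactive means viability above 50%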;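 further: compound exposure lasted 72 h before the ATP readout; 100% = median luminescence of untreated cell-only wells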
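Signal: luminescent ATP detection, CellTiter-Glo; assay system: LL 47 human lung fibroblasts; input: 1,150 cells/well; incubation: overnight cell rest, 72 h compound treatment at 37 °C; measure: % viability versus median cells-only luminescence; medium: IMEM growth medium with 15% fetal bovine serum; dosing: compound addition at 0.1% DMSO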
H69AR growth 86K: proliferation blockers of H69AR lung cancer cells, primary screen, cell-based, human, 86K library. H69AR lung tumor viability, ATP luminescence, 72 h; stronger effect = lower value. viability, % at 10 µM. hit rate 6% among 85,000. AID 598, 2007;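 active means viability at or below 40%; inactive means viability above 40%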;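 further: multidrug resistant small cell line overexpressing MRP-1 efflux transporter; 100% = mean luminescence of untreated control wells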
Ecoli tolC: growth inhibitors of E. coli tolC mutant, primary screen, strain BW25113 ΔtolC::kan, 384-well | OD615 | growth inhibition, % at 10 µM (by protocol) | hit rate 2.2% among 65,000;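 active means growth inhibition at or above a cutoff equal to the mean over every tested compound plus 3 SD, cut at about 60% in these data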;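 further: growth measured after 20 h incubation at 37 °C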
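Test system: tolC-deleted E. coli BW25113; medium: LB with kanamycin 50 µg/mL; compound: single-point testing at 10 µM; incubation: 20 h compound exposure of bacteria at 37 °C; signal: OD at 615 nm; evaluation: growth inhibition in percent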
An asterisk follows results filed as active; / = no result shown. Sampled rows, rich in hits. Any-hit rate of the full collection: about 6.4%.

SMILES | HUVEC inhibit | Jurkat viability | Ecoli WT expand | Lung fibro prol | H69AR growth 86K | Ecoli tolC
Oc1ccc(-c2nc(-c3ccc(O)c(O)c3)cs2)cc1 | 34 | 97* | 25 | 46* | 12* | 19
CCn1c(SCC(=O)Nc2nc3c(s2)CCCC3)nc2c1c(=O)n(C)c(=O)n2C | 92 | -6 | / | 86 | 17* | 12
Cc1ccc(Nc2nc(N)nc(CN3CCN(C)CC3)n2)cc1C | 102 | -4 | 0 | 98 | 86 | -17
O=S(=O)(Nc1ccc(Cc2ccncc2)cc1)c1ccc(Cl)c(Cl)c1 | / | / | 4 | / | / | /
COC(=O)c1cc(=O)n(CCc2ccccc2)c(=Nc2ccc(F)cc2)s1 | 54 | / | -17 | 88 | 1.3* | /
O=C(Nc1cccc(-c2cn3ccsc3n2)c1)c1ccccc1 | 85 | -1 | -5 | 91 | 68 | 22
COC(=O)C1(C(F)(F)F)N=C(N(C)C)OC(N(C)C)=N1 | 93 | 1 | -3 | 109 | 101 | -17
O=C(CCc1nc2ccccc2c(=O)[nH]1)N1CCN(C/C=C/c2ccccc2)CC1 | 85 | 9 | 5 | 101 | 91 | 0
Cc1cc(C)c(C(=O)c2ccc(C(=O)N(C(C)C)C(C)C)cc2)c(C)c1 | 92 | / | -5 | 84 | 24* | /
CCOC(=O)c1cc2c(ccn2C)n1Cc1ccccc1C | 98 | 0 | -10 | 92 | 97 | 69*
COc1ccc(-n2c(COc3ccc(Cl)cc3)nnc2SCc2ccc(C#N)cc2)cc1 | 90 | / | -14 | 91 | 32* | /
CN(C)S(=O)(=O)c1cccc(N=c2scc(-c3ccc4c(c3)NC(=O)CO4)n2CC2CCCO2)c1 (centres undefined) | 64 | / | -9 | 93 | 34* | /
O=c1c2cc(-c3ccccc3)sc2ncn1-n1cccc1 | 104 | / | -7 | 112 | 80 | /
Cc1nc(N2CCC3(CC2)OCCO3)c2nnn(Cc3ccccc3F)c2n1 | 113 | / | 0 | 96 | 35* | 17
CCC(C)NCCCOc1cc(Cl)ccc1Cl (centres undefined) | 84 | / | 11 | 101 | 78 | /
O=C(CSc1nc(-c2ccco2)cc(C(F)(F)F)n1)Nc1ccccc1C(F)(F)F | 63 | / | / | 69 | 26* | /
Cc1nnc(NC(=O)CSCc2ccccc2)s1 | 109 | / | 0 | 100 | 94 | /
CCOc1ccc(-n2c(SCC(=O)Nc3ccc(OC)cc3OC)nc3c(c2=O)SCC3)cc1 | 100 | 2 | -12 | 94 | 77 | -2
Cc1ccc(-n2cnc3cc(NCc4cccs4)ccc32)cc1 | 118 | / | -10 | 94 | 81 | /
CCOc1ccc2[nH]c(=O)c(CN(Cc3cccs3)Cc3nnnn3C(C)(C)CC)cc2c1 | 83 | 10 | -6 | 91 | 28* | 30
O=C(Cn1ncc2c(=O)oc3ccccc3c21)NCCc1ccsc1 | 95 | / | 3 | 100 | 101 | /
COc1ccc(-c2nn3c(-c4ccccn4)nnc3s2)cc1OC | / | / | -8 | / | / | 15
N#Cc1nc(N2CCCCC2)nc(N2CCOCC2)n1 | 100 | 42* | -2 | 81 | 85 | 2
Cc1ccc(C(=O)c2cn[nH]c2-c2ccccc2O)cc1 | 105 | / | 0 | 104 | 94 | /
CCC(CC)c1nnc(NC(=O)c2ccc(N3CCCC3=O)cc2)s1 | 109 | / | -11 | 107 | 91 | /
SMILES | HUVEC inhibit | Jurkat viability | Ecoli WT expand | Lung fibro prol | H69AR growth 86K | Ecoli tolC
O=C(Oc1ccnc2cc(Cl)ccc12)N1CCCCCC1 | 114 | 10 | 11 | 88 | 26* | 19
O=C(Oc1ccc(Cl)c2cccnc12)N1CCOCC1 | / | 1 | -2 | / | / | -15
CC1=CC(C)(C)N(C(=O)CSc2ncn[nH]2)c2ccc(C)cc21 | 87 | / | -2 | 90 | 106 | /
COc1ccc(-n2ncc3c(N(C)C4CCCCC4)ncnc32)cc1 | / | -1 | / | / | / | 76*
O=C(/C=C/Nc1cccc(C(F)(F)F)c1)c1ccc(Oc2ncccn2)cc1 | / | / | -4 | / | / | /
COC(=O)c1ccccc1NC(=O)c1cc(-c2cccs2)on1 | 25* | -7 | 0 | 90 | 11* | -13
CCn1nnc(-c2ccccc2NS(=O)(=O)c2ccc(C(=O)OC)cc2)n1 | 86 | 22 | -2 | 104 | 17* | 25
CCCCCn1c(=O)[nH]c2cc(C(=O)N3CCN(Cc4ccc5c(c4)OCO5)CC3)ccc2c1=O | 45 | / | -4 | 62 | 9.3* | /
COCCCNC(=O)c1ccc2c(=O)n(Cc3ccc4c(c3)OCO4)c(=S)[nH]c2c1 | 22* | / | -9 | 113 | 58 | /
COCCNC(=O)C(c1ccc(C)o1)N(CC1CCCO1)C(=O)Cn1nnc2ccccc21 (centres undefined) | 105 | -4 | 0 | 97 | 64 | -20
CC1Cc2ccccc2N1Cc1cc(=O)n2ccsc2n1 (centres undefined) | 109 | -1 | 6 | 99 | 82 | 8
CCOC(=O)c1ccc(NC(=O)CN2C(=O)C3C4C=CC(C4)C3C2=O)cc1 (centres undefined) | 94 | / | 5 | 100 | 35* | /
CC(C)C(c1nnnn1C1CCCCC1)N1CCCc2ccccc21 (centres undefined) | 99 | / | / | 86 | 99 | /
CCN(CC)c1ccc2cc(-c3nc4ccccc4n3C)c(=O)oc2c1 | 21* | 99* | -7 | 51 | 20* | -9
c1cc2c3c(cccc3c1)C(N1CCN(C3=Nc4cccc5cccc3c45)CC1)=N2 | 85 | / | / | 91 | 7.7* | /
Nc1c(C(=O)NCc2ccco2)c2nc3ccccc3nc2n1CCc1ccc(F)cc1 | 34 | / | -2 | 83 | 4.0* | /
O=c1[nH]c(CN2CCN(C/C=C/c3ccccc3)CC2)nc2cc(Cl)ccc12 | 28* | 7 | -5 | 82 | 88 | 10
Cc1cc(NC(=O)c2cncc(Br)c2)n(-c2ccccn2)n1 | 85 | / | -2 | 99 | 37* | -19
CC(C)OCCCNC(=O)c1c(N)n(/N=C/c2ccccn2)c2nc3ccccc3nc12 | 76 | 4 | -6 | 102 | 23* | 3
CCCCOc1ccc(-c2ncc(C(=O)O)c(C)n2)cc1 | 99 | 4 | -5 | 104 | 98 | 28
Cc1ccc(-c2onc3ccc(C4(C)OCCO4)cc23)cc1 | 109 | / | -6 | 100 | 98 | /
COc1ccc(CCNc2oc(COc3ccc(F)cc3)nc2C#N)cc1 | 90 | 6 | 1 | 98 | 100 | 96*
COc1ccc(N2C3=C(CC4=C2CC(C)(C)CC4=O)C(=O)CC(C)(C)C3)cc1 | 10* | / | 1 | 6.0* | 89 | /
COC(=O)c1cc(Br)c(=O)n(CCc2ccccc2)c1 | 97 | 1 | -1 | 102 | 91 | 19
